Experimental data taken from PMC6311382 (Angewandte Chemie (International ed. in English), 2015).

What was measured:
[1] = molecular target: T1, H. pylori HtrA (Helicobacter pylori, UniProt G2J5T2); assay: SPR binding affinity and kinetics to HtrA
T1 sequence (G2J5T2 18-475): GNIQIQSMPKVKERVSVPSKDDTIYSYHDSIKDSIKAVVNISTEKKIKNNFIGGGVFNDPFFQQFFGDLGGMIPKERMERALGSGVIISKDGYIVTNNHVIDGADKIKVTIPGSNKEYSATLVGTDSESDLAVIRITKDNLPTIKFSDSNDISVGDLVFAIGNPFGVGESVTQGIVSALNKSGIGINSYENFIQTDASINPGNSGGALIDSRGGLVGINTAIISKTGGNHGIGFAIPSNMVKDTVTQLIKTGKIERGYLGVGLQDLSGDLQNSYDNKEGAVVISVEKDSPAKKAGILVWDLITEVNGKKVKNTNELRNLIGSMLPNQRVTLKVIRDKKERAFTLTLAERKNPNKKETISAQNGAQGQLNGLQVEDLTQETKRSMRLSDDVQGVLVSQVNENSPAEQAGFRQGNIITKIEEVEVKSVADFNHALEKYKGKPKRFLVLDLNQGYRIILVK

[2] = assay type: physicochemical; details: dynamic light scattering
[3] = molecular target: T1, H. pylori HtrA; assay: Western blot analysis of recombinant E-cadherin cleavage by HtrA; assay type: biochemical
Method in brief: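 Recombinant full-length 130 kDa E-cadherin is incubated with H. pylori HtrA and test compound at a range of concentrations. HtrA proteolysis is read by Western blot as generation of the roughly 90 kDa soluble E-cadherin fragment.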

[4] = system: wild-type H. pylori transmigration; assay: Transwell migration assay across polarized MKN-28 epithelial layer; assay type: cell-based, Helicobacter pylori; details: 50 μM, 24 h, MKN-28 cells
Method in brief: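 Wild-type H. pylori crossing a polarized epithelial layer of human gastric adenocarcinoma MKN-28 cells in a transwell system, followed for 24 h with test compound at two concentrations. Transmigrated bacteria are read as colony-forming units. Significance at 24 h is tested by one-way ANOVA (Dunnett) against the untreated control.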

[5] = system: wild-type Campylobacter jejuni transmigration; assay: Transwell migration assay, Campylobacter jejuni; assay type: cell-based; details: 50 and 100 μM, 24 h
Method in brief: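 Transmigration of wild-type Campylobacter jejuni is followed over 24 h with test compound at two concentrations. Bacteria are counted as colony-forming units. N = 3 independent experiments. Significance at 24 h is tested by one-way ANOVA (Dunnett) against the untreated control.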

[6] = molecular target: T1, H. pylori HtrA; assay: 1H STD NMR binding experiment; details: 10 μM HtrA

Row | SMILES | koff [1] | LE (ligand efficiency) ([1]; = −1.4 logKD/(number of non-hydrogen atoms)) | solubility kinetic [2] | proteolytic activity of HtrA ([3]; at 50 μM) | concentration at which inhibition of E-cadherin cleavage is seen ([3]; recombinant E-cadherin) | inhibition of H. pylori transmigration [4] | inhibition of C. jejuni transmigration, compared with H. pylori [5] | saturation transfer / binding to HtrA [6]
1 | Cc1ccc(C)n1[C@@H](Cc1ccc(-c2ccc(C(=O)O)o2)cc1)C(=O)O [Compound 2] | 1.8 s⁻¹ | 0.24 | > 100 µM | blocked | 10 µM | significant effects | strikingly dissimilar outcome | direct binding
2 | CO[C@@H]1O[C@H](CO)[C@@H](O)[C@H](O)[C@H]1O [β-methyl-D-glucoside, reference compound] |  |  |  |  |  |  |  | no saturation transfer
